The text below walks through data of ChEMBL document CHEMBL2203081 (Bioorg Med Chem Lett, 2012).

Active and inactive are the calls of the source. No cut-off for these calls is given here.

For data set [1], the target named is Serine/threonine-protein kinase SIK1 (Homo sapiens) (UniProt P57059). The experiment in a line: Inhibition of SIK assessed as residual activity at 10 uM relative to control.
In data set [2] the target is Serine/threonine-protein kinase SBK1 (Homo sapiens) (UniProt Q52WX2). The experiment in a line: Inhibition of SBK1 assessed as residual activity at 10 uM relative to control.
The target of data set [3] is MAP kinase-activated protein kinase 2 (Homo sapiens) (UniProt P49137). Nature of the data set: Inhibition of MAPKAPK2 assessed as residual activity at 10 uM relative to control.
Data set [4] deals with Mitogen-activated protein kinase kinase kinase kinase 3 (Homo sapiens) (UniProt Q8IVH8). Nature of the data set: Inhibition of MAP4K3 assessed as residual activity at 10 uM relative to control.
Data set [5] deals with Mast/stem cell growth factor receptor Kit (Homo sapiens) (UniProt P10721). The experiment in a line: Inhibition of KIT assessed as residual activity at 10 uM relative to control.
Data set [6] concerns Mus musculus. The experiment in a line: Inhibition of LRRK2 in mouse assessed as inhibition of Ser910 autophosphorylation in spleen at 100 mg/kg, ip by immunoblot method. In kind it is functional, organism-based. Further details: dose 100 mg/kg. For orientation: In western blotting, separated proteins are transferred to a membrane and probed.
Data set [7] relates to Plasma. Nature of the data set: AUClast in Swiss albino mouse plasma at 10 mg/kg, po. The settings on record: in vivo. Format: ADME, organism-based. Further details: dose 10 mg/kg, route oral, time 0 - last. The procedure, abridged:
(§1)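 Male Swiss Albino mice, single dose given intravenously (1 mg/kg) or orally (10 mg/kg). Drug measured in plasma and brain, with AUClast taken for each. The brain/plasma ratio is based on AUClast, and oral bioavailability is derived from the IV and PO plasma data.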

For data set [8], the target named is Dual specificity tyrosine-phosphorylation-regulated kinase 3 (Homo sapiens) (UniProt O43781). The experiment in a line: Inhibition of DYRK3 assessed as residual activity at 1 uM. The procedure, abridged:
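Standard radioactivity-based enzymatic kinase assays on a 131-kinase panel run by the Dundee profiling service; residual kinase activity recorded.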

Data set [9] deals with T1, Mitogen-activated protein kinase kinase kinase 7 (Homo sapiens) (UniProt O43318).
T1 sequence (whole entry): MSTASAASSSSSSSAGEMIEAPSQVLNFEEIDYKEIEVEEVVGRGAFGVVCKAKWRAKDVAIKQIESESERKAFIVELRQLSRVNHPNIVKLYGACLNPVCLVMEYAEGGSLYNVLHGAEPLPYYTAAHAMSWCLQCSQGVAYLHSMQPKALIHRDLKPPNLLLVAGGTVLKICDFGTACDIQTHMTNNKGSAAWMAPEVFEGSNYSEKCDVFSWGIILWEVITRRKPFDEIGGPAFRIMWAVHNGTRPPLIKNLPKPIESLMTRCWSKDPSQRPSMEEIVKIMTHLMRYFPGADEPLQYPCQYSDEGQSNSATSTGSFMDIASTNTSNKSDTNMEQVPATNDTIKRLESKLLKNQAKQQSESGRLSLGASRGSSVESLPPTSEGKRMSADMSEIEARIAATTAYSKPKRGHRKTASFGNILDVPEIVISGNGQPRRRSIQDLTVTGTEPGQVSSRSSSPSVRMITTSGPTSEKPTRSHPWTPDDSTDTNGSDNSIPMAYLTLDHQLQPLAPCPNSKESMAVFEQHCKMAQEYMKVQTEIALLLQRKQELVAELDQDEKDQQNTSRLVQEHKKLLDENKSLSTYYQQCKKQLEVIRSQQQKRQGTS
The experiment in a line: Inhibition of TAK1 assessed as residual activity at 10 uM.

Data set [10] addresses Serine/threonine-protein kinase Nek6 (Homo sapiens) (UniProt Q9HC98). Nature of the data set: Inhibition of NEK6 assessed as residual activity at 10 uM.
For data set [11], the target named is Homeodomain-interacting protein kinase 3 (Homo sapiens) (UniProt Q9H422). Nature of the data set: Inhibition of HIPK3 assessed as residual activity at 10 uM relative to control.
For data set [12], the system named is Receptor-type tyrosine-protein kinase FLT3 (Homo sapiens), P36888 [N841I]. The experiment in a line: Inhibition of FLT3 N841I mutant assessed as residual activity at 10 uM relative to control.
Data set [13] addresses Receptor-type tyrosine-protein kinase FLT3 (Homo sapiens) (UniProt P36888). Nature of the data set: Inhibition of FLT3 assessed as residual activity at 10 uM relative to control.
Data set [14] deals with Tyrosine-protein kinase Fer (Homo sapiens) (UniProt P16591). The experiment in a line: Inhibition of FER assessed as residual activity at 10 uM relative to control.
Data set [15] concerns the target Mitogen-activated protein kinase 1 (Homo sapiens) (UniProt P28482). The experiment in a line: Inhibition of ERK2 assessed as residual activity at 10 uM relative to control.
Data set [16] deals with Ephrin type-B receptor 6 (Homo sapiens) (UniProt O15197). The experiment in a line: Inhibition of EPHB6 assessed as residual activity at 10 uM relative to control. The procedure, abridged:
(§2)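 Competition kinase-binding assay (KINOMEscan) across a non-redundant panel of 329 kinases beyond the radiometric panel; residual binding expressed relative to control.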

The target of data set [17] is Ephrin type-A receptor 3 (Homo sapiens) (UniProt P29320). The experiment in a line: Inhibition of EPHA3 assessed as residual activity at 10 uM relative to control. In short, it runs like this:
as §2

For data set [18], the target named is Epidermal growth factor receptor (Homo sapiens) (UniProt P04626+P00533+Q15303+P21860). Nature of the data set: Inhibition of EGFR L747-T751del, Sins mutant assessed as residual activity at 10 uM relative to control. In kind it is protein assay. The procedure, abridged:
as §2

Data set [19] deals with Tyrosine-protein kinase SYK (Homo sapiens) (UniProt P43405). The experiment in a line: Inhibition of SYK assessed as residual activity at 1 uM.
Data set [20] relates to Plasma. The experiment in a line: AUClast in Swiss albino mouse plasma at 1 mg/kg, iv. Format: ADME, organism-based. On the set-up: time 0 - last, dose 1 mg/kg, route intravenous. The note with it: in vivo. The procedure, abridged: as §1
Data set [21] addresses Ribosomal protein S6 kinase beta-1 (Homo sapiens) (UniProt P23443). Nature of the data set: Inhibition of S6K1 assessed as residual activity at 1 uM.

Mitogen-activated protein kinase kinase kinase kinase 3 (Homo sapiens), sequence (Q8IVH8 whole entry): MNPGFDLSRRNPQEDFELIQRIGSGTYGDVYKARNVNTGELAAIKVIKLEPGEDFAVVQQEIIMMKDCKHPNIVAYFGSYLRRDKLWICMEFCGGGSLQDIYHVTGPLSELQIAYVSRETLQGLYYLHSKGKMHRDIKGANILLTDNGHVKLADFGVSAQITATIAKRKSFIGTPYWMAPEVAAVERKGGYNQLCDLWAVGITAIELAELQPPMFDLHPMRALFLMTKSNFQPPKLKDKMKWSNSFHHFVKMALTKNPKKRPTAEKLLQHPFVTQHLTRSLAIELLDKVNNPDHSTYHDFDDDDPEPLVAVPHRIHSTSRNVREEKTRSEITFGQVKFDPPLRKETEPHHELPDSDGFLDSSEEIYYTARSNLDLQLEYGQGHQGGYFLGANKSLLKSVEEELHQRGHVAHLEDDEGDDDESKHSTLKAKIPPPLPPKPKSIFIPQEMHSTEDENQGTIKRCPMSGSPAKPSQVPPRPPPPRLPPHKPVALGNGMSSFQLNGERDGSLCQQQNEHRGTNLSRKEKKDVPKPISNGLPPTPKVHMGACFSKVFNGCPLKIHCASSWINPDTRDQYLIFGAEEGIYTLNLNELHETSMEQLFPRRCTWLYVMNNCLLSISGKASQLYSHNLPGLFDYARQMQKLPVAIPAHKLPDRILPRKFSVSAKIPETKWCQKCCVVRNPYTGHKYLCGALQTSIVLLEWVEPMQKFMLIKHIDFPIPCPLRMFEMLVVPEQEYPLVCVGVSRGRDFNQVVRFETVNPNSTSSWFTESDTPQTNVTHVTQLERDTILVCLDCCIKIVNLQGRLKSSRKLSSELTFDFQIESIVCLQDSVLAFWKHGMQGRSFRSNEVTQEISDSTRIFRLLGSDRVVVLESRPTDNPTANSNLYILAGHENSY
Tyrosine-protein kinase Fer (Homo sapiens), sequence (P16591 whole entry, looked up): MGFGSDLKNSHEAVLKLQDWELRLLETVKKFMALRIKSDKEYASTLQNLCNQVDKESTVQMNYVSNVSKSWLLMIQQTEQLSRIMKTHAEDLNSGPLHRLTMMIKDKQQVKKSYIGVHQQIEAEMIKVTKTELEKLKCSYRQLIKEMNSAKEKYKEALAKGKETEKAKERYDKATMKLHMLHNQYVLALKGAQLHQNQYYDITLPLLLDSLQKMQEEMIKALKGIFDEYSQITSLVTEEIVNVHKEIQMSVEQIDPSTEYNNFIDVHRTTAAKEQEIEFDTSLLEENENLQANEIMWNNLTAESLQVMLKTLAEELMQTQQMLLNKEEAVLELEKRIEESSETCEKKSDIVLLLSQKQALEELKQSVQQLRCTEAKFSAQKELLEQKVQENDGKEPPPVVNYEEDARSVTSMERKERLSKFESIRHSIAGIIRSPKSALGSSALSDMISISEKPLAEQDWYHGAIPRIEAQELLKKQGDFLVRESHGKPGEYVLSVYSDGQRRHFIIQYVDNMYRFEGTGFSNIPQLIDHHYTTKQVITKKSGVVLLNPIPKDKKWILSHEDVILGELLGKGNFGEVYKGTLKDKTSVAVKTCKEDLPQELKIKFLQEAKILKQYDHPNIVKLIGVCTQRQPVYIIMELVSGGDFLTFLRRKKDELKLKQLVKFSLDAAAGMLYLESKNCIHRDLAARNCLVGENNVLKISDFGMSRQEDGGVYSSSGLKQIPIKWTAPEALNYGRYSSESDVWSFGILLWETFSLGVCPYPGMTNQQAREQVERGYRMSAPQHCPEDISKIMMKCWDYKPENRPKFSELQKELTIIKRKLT
Ribosomal protein S6 kinase beta-1 (Homo sapiens), sequence (P23443 whole entry, looked up): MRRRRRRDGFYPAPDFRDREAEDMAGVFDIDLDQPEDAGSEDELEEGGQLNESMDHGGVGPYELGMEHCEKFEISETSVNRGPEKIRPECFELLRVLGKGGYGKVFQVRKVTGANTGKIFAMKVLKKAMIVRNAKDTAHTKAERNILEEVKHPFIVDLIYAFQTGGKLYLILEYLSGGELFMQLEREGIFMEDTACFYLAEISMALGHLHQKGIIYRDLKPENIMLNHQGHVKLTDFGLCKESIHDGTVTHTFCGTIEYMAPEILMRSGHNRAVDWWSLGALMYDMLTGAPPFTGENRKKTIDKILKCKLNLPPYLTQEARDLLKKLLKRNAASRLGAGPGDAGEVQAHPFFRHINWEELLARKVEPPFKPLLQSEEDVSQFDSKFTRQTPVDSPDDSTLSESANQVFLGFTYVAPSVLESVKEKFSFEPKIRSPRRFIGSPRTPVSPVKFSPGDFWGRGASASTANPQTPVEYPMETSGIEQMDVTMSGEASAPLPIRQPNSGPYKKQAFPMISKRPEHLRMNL
Serine/threonine-protein kinase SBK1 (Homo sapiens), sequence (Q52WX2 whole entry): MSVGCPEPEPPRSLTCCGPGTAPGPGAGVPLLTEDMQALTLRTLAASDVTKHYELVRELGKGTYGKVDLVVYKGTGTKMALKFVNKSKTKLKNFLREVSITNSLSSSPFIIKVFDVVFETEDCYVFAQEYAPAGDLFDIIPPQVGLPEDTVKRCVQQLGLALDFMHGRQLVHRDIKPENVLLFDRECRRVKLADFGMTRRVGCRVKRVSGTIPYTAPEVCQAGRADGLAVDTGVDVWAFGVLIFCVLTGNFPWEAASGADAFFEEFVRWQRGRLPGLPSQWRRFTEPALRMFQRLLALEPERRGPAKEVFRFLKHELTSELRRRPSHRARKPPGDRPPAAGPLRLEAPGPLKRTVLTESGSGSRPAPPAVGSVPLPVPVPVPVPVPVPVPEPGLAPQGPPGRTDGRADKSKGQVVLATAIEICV
Homeodomain-interacting protein kinase 3 (Homo sapiens), sequence (Q9H422 whole entry, looked up): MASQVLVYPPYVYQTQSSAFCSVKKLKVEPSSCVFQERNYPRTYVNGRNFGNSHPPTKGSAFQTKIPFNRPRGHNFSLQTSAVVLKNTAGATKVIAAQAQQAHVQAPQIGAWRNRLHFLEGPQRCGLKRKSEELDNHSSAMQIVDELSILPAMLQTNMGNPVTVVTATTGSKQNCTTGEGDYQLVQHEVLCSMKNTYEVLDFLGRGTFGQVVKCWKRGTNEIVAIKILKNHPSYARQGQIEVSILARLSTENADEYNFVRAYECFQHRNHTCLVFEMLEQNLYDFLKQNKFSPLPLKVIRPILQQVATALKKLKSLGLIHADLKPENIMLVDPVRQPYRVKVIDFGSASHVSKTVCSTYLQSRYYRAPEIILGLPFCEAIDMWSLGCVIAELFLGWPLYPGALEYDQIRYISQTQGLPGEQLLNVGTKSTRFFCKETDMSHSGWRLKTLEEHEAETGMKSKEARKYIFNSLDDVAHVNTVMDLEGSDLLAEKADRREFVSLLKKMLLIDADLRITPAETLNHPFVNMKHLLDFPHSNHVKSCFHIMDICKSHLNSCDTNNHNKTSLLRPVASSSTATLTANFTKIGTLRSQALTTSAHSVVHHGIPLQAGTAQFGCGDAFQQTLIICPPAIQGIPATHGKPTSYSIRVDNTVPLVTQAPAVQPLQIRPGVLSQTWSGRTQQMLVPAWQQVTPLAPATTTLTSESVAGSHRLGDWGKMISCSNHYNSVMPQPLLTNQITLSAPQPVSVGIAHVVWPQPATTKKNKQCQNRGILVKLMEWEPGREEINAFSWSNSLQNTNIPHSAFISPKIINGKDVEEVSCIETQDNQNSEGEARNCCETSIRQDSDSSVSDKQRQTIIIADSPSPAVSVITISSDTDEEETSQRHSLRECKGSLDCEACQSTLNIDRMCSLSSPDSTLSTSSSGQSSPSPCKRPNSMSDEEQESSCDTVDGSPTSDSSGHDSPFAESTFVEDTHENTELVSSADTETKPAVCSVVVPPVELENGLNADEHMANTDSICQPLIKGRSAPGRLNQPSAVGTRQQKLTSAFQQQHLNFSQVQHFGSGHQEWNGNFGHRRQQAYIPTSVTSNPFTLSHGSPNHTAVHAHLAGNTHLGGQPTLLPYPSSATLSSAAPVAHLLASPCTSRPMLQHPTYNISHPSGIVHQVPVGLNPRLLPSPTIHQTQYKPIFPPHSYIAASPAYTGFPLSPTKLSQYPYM
Ephrin type-A receptor 3 (Homo sapiens), sequence (P29320 whole entry): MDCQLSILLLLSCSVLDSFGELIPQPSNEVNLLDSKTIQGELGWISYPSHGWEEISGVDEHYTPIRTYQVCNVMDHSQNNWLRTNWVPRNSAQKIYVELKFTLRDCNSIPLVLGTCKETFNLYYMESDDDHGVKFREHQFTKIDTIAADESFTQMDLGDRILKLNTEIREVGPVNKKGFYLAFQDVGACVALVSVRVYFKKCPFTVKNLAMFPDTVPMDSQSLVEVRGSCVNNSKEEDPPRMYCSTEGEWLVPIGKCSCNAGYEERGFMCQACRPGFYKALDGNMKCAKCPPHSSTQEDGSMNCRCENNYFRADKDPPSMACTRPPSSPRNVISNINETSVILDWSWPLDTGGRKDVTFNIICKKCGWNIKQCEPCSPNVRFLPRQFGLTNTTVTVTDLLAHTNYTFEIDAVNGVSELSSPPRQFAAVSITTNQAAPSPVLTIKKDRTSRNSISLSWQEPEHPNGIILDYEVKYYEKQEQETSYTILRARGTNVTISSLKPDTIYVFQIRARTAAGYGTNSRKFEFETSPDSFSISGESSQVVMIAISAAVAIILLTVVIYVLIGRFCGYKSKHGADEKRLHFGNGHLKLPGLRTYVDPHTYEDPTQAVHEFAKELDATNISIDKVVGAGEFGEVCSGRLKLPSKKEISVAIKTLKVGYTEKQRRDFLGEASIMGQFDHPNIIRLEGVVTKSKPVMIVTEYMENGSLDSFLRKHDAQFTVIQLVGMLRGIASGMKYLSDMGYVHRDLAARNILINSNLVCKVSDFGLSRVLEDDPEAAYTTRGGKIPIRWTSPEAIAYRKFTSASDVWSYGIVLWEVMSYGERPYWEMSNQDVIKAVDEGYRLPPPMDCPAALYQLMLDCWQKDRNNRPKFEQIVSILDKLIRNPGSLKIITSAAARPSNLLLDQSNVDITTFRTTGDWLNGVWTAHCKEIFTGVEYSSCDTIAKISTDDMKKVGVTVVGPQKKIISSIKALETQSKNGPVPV

For `O=C(Nc1cccnc1)c1cc(-c2ccnc(F)c2)ccc1OCc1ccccc1`, the Activity in data set [1] was found to be 46%; in data set [2], 46%; in data set [3], 74%; in data set [4], 60%; in data set [5] it was 39%; in data set [8] it was 101%. The Activity in data set [9] is 101%; in [10], 65%; in [11], 58%; in [12] it was 30%; in data set [13] it was 66%; in data set [14], 67%. The Activity turned out to be 44% in data set [15]; 61% in [16]; 61% in [17]; 69% in [18]; 115% in data set [19]; 101% in data set [21]. In addition, the inhibition result in [6] is “Active”. Also, the AUClast in [7] came out at 635.3 ng·h/mL; in [20], 519.6 ng·h/mL.
